SMILES strings stand for the structures. Like-named read-outs stand apart in the source and are kept apart here.

The format of data set [1] is in vivo, mice. The procedure, abridged:
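Whole blood was taken 1 to 48 h after a single oral gavage (6.63 mg/kg in corn oil). Hydroxylated metabolites were methylated, and all analytes were run by GC with 63Ni-µECD on an SPB-1 column (60 m × 250 µm × 0.25 µm). The oven ran from 100 °C to 280 °C; injector was 280 °C, detector 300 °C, helium 1.0 mL/min. A PCB congener internal standard served as volume corrector.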

Data set [2] is classed as in vivo, mice. A digest of the protocol:
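Blood extracts were dried under nitrogen. Headspace was sampled by SPME with a 100 µm PDMS fiber for 60 min at 60 °C, then desorbed in the injector for 5 min. Atropisomers were separated by GC-µECD with injector and detector at 250 °C and helium at 3.0 mL/min. The parent was measured on Chirasil-Dex at all time points from 1 to 48 h. Hydroxylated metabolites were measured at 5 h only, on Chirasil-Dex or CycloSil-B columns. Enantiomeric fractions were reported, n = 3–6.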
The source holds these as a separate data set.

The conditions of data set [3]: prior study, 30 mg/kg body weight, cited from earlier work.
A further data set has as its system mice. Description: Daily animal welfare-assessments of exposed mice. The format is in vivo. To be noted: 6.63 mg/kg body weight in corn oil by oral gavage, up to 48 h. The procedure, abridged:
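Male and female mice (8 weeks ± 2 days) with liver-specific cpr deletion and congenic wild-type mice were housed at 22 ± 2 °C on a 12 h light-dark cycle with diet and water ad libitum. They were randomised to a single gavage of test compound (6.63 mg/kg; 18.4 µmol/kg) in corn oil (10 mL/kg) or to corn oil alone. Lab personnel assessed welfare daily.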

[4] abbreviates: 5 h time point, all four exposure groups (M-KO, M-WT, F-KO, F-WT).
Setting [5] is: 5 h time point, all exposure groups.

Take `Oc1cc(Cl)c(Cl)c(-c2c(Cl)ccc(Cl)c2Cl)c1Cl` [5–136, 2,2′,3,3′,6,6′-hexachlorobiphenyl-5-ol]: the “Detection in whole blood” value in data set [1] (setting [4]) is recorded as “detected”.
In the case of `Oc1cc(Cl)c(-c2c(Cl)ccc(Cl)c2Cl)c(Cl)c1Cl` [4–136, 2,2′,3,3′,6,6′-hexachlorobiphenyl-4-ol], the “Detection in whole blood” value in data set [1] (setting [4]) is “detected”.
On to `Oc1c(Cl)cc(Cl)c(-c2c(Cl)ccc(Cl)c2Cl)c1Cl` [3–150, 2,2′,3′,4,6,6′-Hexachlorobiphenyl-3-ol], for which, in data set [1] (setting [4]), the “Detection in whole blood” value is recorded as “detected”.
Take `Clc1ccc(Cl)c(-c2c(Cl)ccc(Cl)c2Cl)c1Cl` [E2-(+)-PCB 136]: in data set [2] (all samples, 1 to 48 h, male and female KO and WT mice), the “Atropisomeric enrichment in whole blood” value was “enriched”.
Regarding `Oc1cc(Cl)c(-c2c(Cl)ccc(Cl)c2Cl)c(Cl)c1Cl` [E2-4–136], the “Atropisomeric enrichment in whole blood” value in data set [2] (setting [5]) was “enriched”.
For the molecule `Oc1c(O)c(Cl)c(-c2c(Cl)ccc(Cl)c2Cl)c(Cl)c1Cl` [4,5–136, 4,5-dihydroxy-2,2′,3,3′,6,6′-hexachlorobiphenyl], in data set [1] (setting [4]), the “Detection in whole blood” value was “detected”.
On to `Oc1cc(Cl)c(Cl)c(-c2c(Cl)ccc(Cl)c2Cl)c1Cl` [E1-5–136], for which, in data set [2] (setting [5]), the “Atropisomeric enrichment in whole blood” value is on record as “enriched”.
On to `Clc1ccc(Cl)c(-c2c(Cl)ccc(Cl)c2Cl)c1Cl` [PCB 136, 2,2’,3,3’,6,6’-hexachlorobiphenyl], for which, in data set [1] (all time points investigated (1 to 48 h), oral racemic PCB 136 6.63 mg/kg), the “Detection in whole blood” value is “detected”. For the same molecule, the “Enantiomeric fraction (EF) of PCB 136” value is on record as 0.63 ± 0.06 in data set [3] (F-WT mice) and 0.66 ± 0.03 in data set [3] (M-WT mice (so in the source)). Further, the “Adverse outcomes in daily animal welfare-assessments” value with mice is “no adverse outcomes were observed”.
